In ChEMBL document CHEMBL5696442, “Discovery of type II inhibitors of TGFβ-activated kinase 1 (TAK1) and mitogen-activated protein kinase kinase kinase kinase 2 (MAP4K2)” (J Med Chem, 2015):
The source made the active and inactive calls. The rule behind the calls is not given here.

Legend:
[1] = target: Serine/threonine-protein kinase 24 (Homo sapiens) (UniProt Q9Y6E0); assay: Inhibition of MST3 Lys2 labeling site harbouring IHRDIKAANVLLSEHGEVK in human Huh-7 cell lysate at 1 uM by KiNativ Profiling analysis relative to control; format: subcellular
[2] = target: Casein kinase I isoform gamma-1 (Homo sapiens) (UniProt Q9HCP0); assay: Inhibition of CSNK1G1 (unknown origin) at 10 uM by Ambit Kinomescan binding assay
[3] = target: T1, Mitogen-activated protein kinase kinase kinase 6 (Homo sapiens) (UniProt O95382); assay: Inhibition of MAP3K6 Lys1 labeling site harbouring IAIKEIPER in human A-375 cells at 5 uM by KiNativ Profiling analysis relative to control; format: cell-based
T1 sequence (whole entry): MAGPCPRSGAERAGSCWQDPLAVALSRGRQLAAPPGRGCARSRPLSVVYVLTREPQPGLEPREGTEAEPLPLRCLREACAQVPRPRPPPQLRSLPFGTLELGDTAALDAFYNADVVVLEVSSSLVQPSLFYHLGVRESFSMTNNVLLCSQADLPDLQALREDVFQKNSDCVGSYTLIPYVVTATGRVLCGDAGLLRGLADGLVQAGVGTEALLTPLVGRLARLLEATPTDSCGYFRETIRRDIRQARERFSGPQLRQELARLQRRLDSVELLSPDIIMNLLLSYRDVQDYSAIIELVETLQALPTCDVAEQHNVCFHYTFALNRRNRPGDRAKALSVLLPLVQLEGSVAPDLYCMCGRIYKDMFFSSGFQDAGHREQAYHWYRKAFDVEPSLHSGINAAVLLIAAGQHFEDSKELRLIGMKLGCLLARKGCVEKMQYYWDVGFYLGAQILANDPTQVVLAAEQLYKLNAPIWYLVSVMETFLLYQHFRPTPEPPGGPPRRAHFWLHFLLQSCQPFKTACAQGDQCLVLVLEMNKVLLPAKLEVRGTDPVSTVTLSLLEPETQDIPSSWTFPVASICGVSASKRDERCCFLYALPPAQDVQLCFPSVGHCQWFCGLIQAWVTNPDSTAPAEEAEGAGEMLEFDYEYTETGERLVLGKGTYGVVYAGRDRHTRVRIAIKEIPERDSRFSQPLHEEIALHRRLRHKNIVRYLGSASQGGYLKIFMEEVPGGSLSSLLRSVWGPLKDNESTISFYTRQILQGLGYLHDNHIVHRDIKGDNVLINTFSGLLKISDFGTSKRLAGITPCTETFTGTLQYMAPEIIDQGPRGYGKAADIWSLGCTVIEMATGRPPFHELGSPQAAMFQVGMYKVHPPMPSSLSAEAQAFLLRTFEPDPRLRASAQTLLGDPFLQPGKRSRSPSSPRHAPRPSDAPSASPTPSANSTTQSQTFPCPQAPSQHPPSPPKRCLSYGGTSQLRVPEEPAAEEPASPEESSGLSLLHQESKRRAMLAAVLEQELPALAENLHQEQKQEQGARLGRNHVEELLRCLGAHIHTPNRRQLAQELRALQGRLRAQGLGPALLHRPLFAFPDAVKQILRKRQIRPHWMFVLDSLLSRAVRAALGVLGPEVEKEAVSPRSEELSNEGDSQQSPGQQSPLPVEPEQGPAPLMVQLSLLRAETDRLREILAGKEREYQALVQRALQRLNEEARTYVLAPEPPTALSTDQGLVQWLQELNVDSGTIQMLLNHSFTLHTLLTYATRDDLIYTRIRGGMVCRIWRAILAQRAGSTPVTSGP

[4] = target: T2, Serine/threonine-protein kinase TAO1 (Homo sapiens) (UniProt Q7L7X3); assay: Inhibition of TAOK1 (unknown origin) at 10 uM by Ambit Kinomescan binding assay relative to control; values are per cent of control
T2 sequence (whole entry): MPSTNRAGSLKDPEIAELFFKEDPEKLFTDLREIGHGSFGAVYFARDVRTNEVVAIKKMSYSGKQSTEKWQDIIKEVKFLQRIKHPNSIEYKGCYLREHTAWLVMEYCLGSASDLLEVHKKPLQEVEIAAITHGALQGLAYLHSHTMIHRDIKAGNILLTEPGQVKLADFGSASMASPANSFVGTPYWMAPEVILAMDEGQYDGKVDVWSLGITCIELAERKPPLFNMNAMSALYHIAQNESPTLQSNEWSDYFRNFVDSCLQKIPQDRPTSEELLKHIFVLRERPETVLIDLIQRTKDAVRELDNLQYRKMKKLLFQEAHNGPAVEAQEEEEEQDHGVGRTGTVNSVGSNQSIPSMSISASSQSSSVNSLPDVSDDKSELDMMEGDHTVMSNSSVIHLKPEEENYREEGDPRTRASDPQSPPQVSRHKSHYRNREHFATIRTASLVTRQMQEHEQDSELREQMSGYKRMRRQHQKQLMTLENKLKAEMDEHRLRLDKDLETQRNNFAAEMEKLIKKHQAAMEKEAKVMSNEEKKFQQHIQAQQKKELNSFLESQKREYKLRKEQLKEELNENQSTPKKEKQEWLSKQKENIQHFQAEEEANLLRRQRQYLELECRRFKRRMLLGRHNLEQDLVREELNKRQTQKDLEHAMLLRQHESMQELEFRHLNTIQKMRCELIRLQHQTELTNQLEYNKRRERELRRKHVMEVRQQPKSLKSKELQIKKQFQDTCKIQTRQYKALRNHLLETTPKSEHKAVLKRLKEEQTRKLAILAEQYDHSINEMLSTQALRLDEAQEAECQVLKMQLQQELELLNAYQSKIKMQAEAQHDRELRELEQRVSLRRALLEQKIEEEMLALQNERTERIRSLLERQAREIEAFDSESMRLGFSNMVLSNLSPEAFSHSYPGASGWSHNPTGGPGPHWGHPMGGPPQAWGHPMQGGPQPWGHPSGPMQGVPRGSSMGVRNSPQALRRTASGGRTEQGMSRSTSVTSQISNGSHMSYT

[5] = target: Activated CDC42 kinase 1 (Homo sapiens) (UniProt Q07912); assay: Inhibition of TNK2 (unknown origin) at 1 uM by Ambit Kinomescan binding assay relative to control
[6] = target: Microtubule-associated serine/threonine-protein kinase 4 (Homo sapiens) (UniProt O15021); assay: Inhibition of MAST4 Lys2 labeling site in human A-375 cells at 5 uM by KiNativ Profiling analysis relative to control; format: cell-based
Outline: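 Live A375 melanoma cells were treated with compound at 5 or 0.5 μM, then lysed. Lysates were labeled with a lysine-reactive ATP or ADP-biotin probe. Read-out was the compound's protection of kinase labeling sites from probe labeling (KiNativ).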

[7] = target: 5'-AMP-activated protein kinase catalytic subunit alpha-2 (Homo sapiens) (UniProt P54646); assay: Inhibition of AMPKa2 Lys2 labeling site in human A-375 cells at 0.5 uM by KiNativ Profiling analysis relative to control; format: cell-based
[8] = target: 5'-AMP-activated protein kinase catalytic subunit alpha-2 (Homo sapiens) (UniProt P54646); assay: Inhibition of AMPKa2 Lys1 labeling site in human A-375 cells at 0.5 uM by KiNativ Profiling analysis relative to control; format: cell-based
Outline: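 Live A375 melanoma cells were treated with compound at 5 or 0.5 μM, then lysed. The lysates were labeled with a lysine-reactive ATP or ADP-biotin probe. Kinase protection from probe labeling was measured by KiNativ.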

5'-AMP-activated protein kinase catalytic subunit alpha-2 (Homo sapiens), sequence (P54646 whole entry, looked up): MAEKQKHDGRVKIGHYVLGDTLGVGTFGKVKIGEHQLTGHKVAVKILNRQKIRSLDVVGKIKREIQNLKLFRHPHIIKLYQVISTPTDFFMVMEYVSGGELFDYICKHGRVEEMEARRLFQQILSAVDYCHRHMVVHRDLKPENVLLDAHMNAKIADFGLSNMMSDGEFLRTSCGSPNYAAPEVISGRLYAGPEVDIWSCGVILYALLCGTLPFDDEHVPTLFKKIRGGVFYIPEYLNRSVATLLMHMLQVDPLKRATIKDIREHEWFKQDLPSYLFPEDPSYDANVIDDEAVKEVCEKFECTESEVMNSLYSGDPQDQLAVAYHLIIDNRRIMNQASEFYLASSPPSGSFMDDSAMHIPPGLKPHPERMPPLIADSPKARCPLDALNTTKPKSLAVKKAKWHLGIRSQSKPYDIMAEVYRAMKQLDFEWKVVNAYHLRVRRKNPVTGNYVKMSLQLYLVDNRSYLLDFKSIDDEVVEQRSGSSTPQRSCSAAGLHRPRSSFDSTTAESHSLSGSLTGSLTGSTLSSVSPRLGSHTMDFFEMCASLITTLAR
Microtubule-associated serine/threonine-protein kinase 4 (Homo sapiens), sequence (O15021 whole entry): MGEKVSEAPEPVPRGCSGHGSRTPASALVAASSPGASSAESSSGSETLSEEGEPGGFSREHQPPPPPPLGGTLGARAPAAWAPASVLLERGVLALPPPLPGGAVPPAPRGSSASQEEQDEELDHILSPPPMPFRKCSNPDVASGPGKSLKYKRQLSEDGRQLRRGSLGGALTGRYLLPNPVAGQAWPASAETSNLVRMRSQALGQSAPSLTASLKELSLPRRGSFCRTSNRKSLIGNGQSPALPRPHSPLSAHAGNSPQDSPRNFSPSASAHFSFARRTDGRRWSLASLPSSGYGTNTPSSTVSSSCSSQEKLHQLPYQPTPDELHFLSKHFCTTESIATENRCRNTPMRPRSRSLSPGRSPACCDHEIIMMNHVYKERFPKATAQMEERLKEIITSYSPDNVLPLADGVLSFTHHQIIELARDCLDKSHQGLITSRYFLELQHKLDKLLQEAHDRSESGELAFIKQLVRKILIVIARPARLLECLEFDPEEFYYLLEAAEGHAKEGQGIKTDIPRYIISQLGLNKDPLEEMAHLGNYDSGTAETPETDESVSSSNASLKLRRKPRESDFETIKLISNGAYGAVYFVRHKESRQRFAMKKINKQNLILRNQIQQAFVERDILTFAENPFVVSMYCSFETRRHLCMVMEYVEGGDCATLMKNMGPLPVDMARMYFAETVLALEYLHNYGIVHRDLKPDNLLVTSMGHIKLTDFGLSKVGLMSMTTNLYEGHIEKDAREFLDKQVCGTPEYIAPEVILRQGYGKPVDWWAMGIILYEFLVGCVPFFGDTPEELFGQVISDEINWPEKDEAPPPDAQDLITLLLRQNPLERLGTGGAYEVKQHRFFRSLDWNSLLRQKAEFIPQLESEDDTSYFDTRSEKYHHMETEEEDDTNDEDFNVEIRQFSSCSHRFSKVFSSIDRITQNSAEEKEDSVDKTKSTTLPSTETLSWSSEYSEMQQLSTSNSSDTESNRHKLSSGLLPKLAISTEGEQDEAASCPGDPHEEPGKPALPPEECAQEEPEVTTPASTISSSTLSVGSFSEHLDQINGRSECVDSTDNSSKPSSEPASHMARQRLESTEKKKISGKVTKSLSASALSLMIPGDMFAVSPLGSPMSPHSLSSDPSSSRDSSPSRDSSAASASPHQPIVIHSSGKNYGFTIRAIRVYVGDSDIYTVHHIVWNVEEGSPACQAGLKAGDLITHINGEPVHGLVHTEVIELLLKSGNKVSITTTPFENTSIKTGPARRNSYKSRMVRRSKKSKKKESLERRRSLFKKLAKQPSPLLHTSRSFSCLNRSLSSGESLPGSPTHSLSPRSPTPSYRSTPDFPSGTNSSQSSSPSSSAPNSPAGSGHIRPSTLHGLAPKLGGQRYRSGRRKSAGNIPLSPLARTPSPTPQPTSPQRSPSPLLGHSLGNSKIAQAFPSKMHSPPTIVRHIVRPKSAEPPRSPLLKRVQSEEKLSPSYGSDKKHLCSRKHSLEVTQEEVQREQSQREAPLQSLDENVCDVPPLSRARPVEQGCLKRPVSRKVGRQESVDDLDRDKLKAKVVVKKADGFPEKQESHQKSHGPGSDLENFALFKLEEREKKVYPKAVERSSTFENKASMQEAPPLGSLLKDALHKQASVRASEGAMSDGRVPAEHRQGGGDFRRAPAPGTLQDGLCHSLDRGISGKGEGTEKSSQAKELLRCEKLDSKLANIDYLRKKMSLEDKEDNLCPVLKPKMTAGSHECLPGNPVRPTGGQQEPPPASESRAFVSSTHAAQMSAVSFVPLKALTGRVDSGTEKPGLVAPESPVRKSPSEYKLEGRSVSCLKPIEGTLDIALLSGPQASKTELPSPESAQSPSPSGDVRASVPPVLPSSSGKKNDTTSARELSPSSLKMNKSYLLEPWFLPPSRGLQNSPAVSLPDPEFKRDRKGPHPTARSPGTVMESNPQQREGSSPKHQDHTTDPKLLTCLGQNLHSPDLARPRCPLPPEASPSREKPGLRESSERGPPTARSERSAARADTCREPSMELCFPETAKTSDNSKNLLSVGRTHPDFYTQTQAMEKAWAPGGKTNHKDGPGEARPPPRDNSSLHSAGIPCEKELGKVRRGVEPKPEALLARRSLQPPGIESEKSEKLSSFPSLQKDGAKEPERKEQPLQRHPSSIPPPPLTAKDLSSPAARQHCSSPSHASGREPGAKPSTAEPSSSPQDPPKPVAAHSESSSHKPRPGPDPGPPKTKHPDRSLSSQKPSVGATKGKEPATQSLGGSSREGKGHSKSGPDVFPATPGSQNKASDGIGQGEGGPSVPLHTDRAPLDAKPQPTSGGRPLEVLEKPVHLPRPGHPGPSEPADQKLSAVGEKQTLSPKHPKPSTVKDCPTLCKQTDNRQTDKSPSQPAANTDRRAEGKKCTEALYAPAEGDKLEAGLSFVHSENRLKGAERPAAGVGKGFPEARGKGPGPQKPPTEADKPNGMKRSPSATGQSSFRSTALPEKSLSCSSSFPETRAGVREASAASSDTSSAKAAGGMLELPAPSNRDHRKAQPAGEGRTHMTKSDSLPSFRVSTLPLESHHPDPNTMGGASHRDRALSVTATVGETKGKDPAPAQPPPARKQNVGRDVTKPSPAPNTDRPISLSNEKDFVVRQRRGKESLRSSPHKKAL
Casein kinase I isoform gamma-1 (Homo sapiens), sequence (Q9HCP0 whole entry, looked up, canonical isoform): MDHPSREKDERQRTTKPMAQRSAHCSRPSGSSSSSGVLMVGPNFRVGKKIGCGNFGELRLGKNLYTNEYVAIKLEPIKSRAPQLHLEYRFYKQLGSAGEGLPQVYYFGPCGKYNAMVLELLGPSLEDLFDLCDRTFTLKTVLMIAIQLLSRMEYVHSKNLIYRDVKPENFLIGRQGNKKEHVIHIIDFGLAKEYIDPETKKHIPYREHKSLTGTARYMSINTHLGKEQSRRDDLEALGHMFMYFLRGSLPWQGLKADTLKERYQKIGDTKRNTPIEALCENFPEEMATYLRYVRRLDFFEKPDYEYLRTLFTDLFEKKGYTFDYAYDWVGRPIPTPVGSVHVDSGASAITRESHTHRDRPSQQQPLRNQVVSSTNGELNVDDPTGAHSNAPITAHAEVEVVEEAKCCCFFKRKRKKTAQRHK
Activated CDC42 kinase 1 (Homo sapiens), sequence (Q07912 whole entry, looked up): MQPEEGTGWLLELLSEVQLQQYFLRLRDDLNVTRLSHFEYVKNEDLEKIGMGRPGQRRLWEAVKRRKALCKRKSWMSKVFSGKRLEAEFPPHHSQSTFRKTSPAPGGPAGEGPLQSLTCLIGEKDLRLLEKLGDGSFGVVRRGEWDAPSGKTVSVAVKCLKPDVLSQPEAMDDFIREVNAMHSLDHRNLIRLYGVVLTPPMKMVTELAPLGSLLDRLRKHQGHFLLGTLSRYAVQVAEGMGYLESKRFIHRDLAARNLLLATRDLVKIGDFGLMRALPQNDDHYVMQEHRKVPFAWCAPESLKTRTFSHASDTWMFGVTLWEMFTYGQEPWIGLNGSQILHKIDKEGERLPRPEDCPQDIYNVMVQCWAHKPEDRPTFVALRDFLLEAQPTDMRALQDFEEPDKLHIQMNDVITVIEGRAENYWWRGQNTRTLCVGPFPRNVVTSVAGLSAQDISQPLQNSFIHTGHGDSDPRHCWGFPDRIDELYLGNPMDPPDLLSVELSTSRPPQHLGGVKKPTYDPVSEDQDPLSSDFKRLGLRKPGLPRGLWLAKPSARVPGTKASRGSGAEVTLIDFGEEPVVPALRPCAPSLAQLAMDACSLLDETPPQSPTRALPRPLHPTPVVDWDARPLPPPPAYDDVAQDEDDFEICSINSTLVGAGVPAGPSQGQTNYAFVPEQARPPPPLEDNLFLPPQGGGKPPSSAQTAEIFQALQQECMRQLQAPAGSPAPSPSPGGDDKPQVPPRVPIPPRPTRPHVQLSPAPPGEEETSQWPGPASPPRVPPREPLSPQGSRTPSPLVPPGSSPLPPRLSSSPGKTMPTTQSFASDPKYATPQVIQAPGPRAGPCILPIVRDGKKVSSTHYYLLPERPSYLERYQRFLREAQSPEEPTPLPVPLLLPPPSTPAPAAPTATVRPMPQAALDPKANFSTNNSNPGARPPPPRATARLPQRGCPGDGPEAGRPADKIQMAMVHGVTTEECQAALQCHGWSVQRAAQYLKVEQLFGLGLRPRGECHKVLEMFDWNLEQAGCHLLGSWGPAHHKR
Serine/threonine-protein kinase 24 (Homo sapiens), sequence (Q9Y6E0 whole entry, looked up, canonical isoform): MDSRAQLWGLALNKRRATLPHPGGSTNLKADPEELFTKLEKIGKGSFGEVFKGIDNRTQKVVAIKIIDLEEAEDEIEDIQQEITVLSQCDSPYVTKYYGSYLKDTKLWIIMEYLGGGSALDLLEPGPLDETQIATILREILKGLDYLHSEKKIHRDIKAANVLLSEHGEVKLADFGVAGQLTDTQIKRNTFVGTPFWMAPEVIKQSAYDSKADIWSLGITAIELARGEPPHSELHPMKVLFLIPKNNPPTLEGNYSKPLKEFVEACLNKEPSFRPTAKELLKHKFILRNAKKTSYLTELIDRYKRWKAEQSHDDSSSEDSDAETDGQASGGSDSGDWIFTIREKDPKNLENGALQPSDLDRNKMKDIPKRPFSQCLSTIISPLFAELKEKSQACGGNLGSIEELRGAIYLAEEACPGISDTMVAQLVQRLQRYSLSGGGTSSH

## CNc1cc(Oc2cc(C(=O)Nc3cc(N4CCN(C)CC4)cc(C(F)(F)F)c3)ccc2C)ncn1
[1]
  inhibition: 15.9%

## CCN1CCN(Cc2ccc(NC(=O)c3ccc(C)c(Oc4ccnc5[nH]ccc45)c3)cc2C(F)(F)F)CC1
[2]
  inhibition: inactive
[3]
  inhibition: -0.6%
[4]
  residual activity: 3%

## CCN1CCN(Cc2ccc(NC(=O)c3ccc(C)c(/C=C/c4cnc5[nH]ccc5c4OC)c3)cc2C(F)(F)F)CC1
[5]
  inhibition: 5.4%
[6]
  inhibition: -8.4%
[7]
  inhibition: -8.2%
[8]
  inhibition: 20.3%
